In article PMC5217871 (Journal of Diabetes Investigation, 2016):
“Also recorded” adds a separate entry of the source. Read-outs that look alike come from different tables or passages of the source. Values belong to the molecule of their own block, whether it stands above or below them.

How the values were obtained:
[1] = cited from earlier work
Urine pharmacokinetics = type: in vivo, healthy Japanese men; conditions: male, human, 50 mg
How it was run: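 After the 50 mg once-weekly dose on day 15, urine was collected predose (day 1) and at intervals up to 168 h. Tween 20 was added to 0.2% final and samples were stored at −20°C. The assay was LC online extraction, LLOQ 40 ng/mL. Amount excreted was the sum of concentration × volume per interval, fraction excreted was amount/dose, and renal clearance was amount/AUC0–168h.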

OAT3 = conditions: no reference given; cited from earlier work
plasma DPP‐4 activity [2] = target: T1, plasma DPP‐4 activity (Homo sapiens, UniProt P27487); assay: Percent inhibition of plasma DPP-4 activity from baseline; type: in vivo, healthy Japanese men; conditions: for DPP-4 percent inhibition from baseline, LS mean (95% CI) / DPP-4 percent inhibition, difference from placebo, difference in LS means (90% CI): 168 h post-dose
T1 sequence (P27487 39-766): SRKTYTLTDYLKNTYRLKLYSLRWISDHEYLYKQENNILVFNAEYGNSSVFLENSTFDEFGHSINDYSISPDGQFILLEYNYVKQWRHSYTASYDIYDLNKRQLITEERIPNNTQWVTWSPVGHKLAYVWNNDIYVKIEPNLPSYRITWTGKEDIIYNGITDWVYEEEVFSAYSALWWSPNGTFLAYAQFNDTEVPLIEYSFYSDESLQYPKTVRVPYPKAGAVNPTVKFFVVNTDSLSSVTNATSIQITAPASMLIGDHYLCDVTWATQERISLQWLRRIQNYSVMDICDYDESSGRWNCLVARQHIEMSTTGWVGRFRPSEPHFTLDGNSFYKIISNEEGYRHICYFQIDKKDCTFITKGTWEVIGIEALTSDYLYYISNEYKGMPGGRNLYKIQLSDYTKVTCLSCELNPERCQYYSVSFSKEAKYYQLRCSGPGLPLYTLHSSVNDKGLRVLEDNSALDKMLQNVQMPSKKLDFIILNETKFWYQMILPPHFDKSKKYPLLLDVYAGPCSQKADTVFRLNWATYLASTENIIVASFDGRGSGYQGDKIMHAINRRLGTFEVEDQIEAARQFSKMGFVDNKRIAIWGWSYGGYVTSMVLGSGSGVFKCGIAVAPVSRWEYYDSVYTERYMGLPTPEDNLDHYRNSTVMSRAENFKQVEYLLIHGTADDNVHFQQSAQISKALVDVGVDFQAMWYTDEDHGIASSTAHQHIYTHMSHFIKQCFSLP
How it was run: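 Healthy men received 1–50 mg orally once weekly for 3 weeks. Blood was drawn predose and at set times on days 1 and 15; 4-h and 24-h samples preceded meals. EDTA plasma was incubated with glycyl-prolyl-paranitroanilide, and the absorbance rise at 390 nm was read from 4 to 14 min (LOQ 0.6 mOD/min). Inhibition was taken versus pretreatment and analysed by a log-scale mixed model (treatment, day, interaction; participant random).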

[3] = Safety and tolerability assessments; type: in vivo, healthy Japanese men
How it was run: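 Part 1 used single doses of 5–100 mg and part 2 used 1–50 mg once weekly for 3 weeks, each with placebo. Adverse events were recorded throughout and rated for intensity, duration, severity, outcome and drug relationship. Vital signs, physical and neurological exams, 12-lead ECGs, laboratory tests and glucometer readings were taken predose, post-dose and post-study. Events were tabulated by dose, with change-from-baseline summaries.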

plasma DPP‐4 activity [4] = target: T1, plasma DPP‐4 activity; type: in vivo, healthy Japanese men; conditions: pharmacokinetic/pharmacodynamic Emax model
How it was run: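 For each participant, percent inhibition of plasma DPP-4 activity (chromogenic glycyl-prolyl-paranitroanilide substrate, 390 nm) was paired with plasma drug concentration after single oral doses. A population three-parameter Emax model (Emax, EC50, Hill slope) was fitted, and the 80% effective concentration was derived from it.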

[5] = system: active glucagon‐like peptide‐1; conditions: healthy males; earlier study; cited from earlier work
OCT2 = conditions: no reference given; cited from earlier work
[6] = no reference given; cited from earlier work
OAT1 = conditions: no reference given; cited from earlier work
[7] = concentration range for 50 mg q.w. dosing; ref unpubl. data; cited from earlier work
[8] = type: in vivo, healthy Japanese men; conditions: for Accumulation ratio (day 15/day 1) AUC0–168h / Accumulation ratio (day 15/day 1) Cmax / Accumulation ratio (day 15/day 1) Ctrough: geometric mean ratio (90% CI)
How it was run: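 Blood went into dipotassium-EDTA tubes, was spun 10 min at 1000–1300 g, and plasma was frozen at −20°C. Assay was online-extraction turbulent-flow LC, LLOQ 1.0 ng/mL. Accumulation was the day 15/day 1 geometric mean ratio, computed on the log scale with CIs. For the food comparison, 10 mg single doses were given after a ≥10-h fast or after a 411-kcal Japanese breakfast finished 10 min predose.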

[9] = multiple dose 1 mg q.w., day 15
[10] = multiple dose 10 mg q.w., day 15
[11] = multiple dose 25 mg q.w., day 15
[12] = multiple dose 50 mg q.w., day 15
[13] = single 5–100 mg and multiple 1–50 mg q.w. doses
[14] = single 5–100 mg and multiple 1–50 mg q.w. doses, listed as Omarigliptin

Structure (SMILES): Cn1c(=O)cc(N2CCC[C@@H](N)C2)n(Cc2cc(F)ccc2C#N)c1=O [trelagliptin]
renal clearance compared with typical glomerular filtration rates [1]: higher renal clearance than typical glomerular filtration rates

Structure (SMILES): N[C@@H](CC(=O)N1CCn2c(nnc2C(F)(F)F)C1)Cc1cc(F)c(F)cc1F [sitagliptin]
renal clearance compared with typical glomerular filtration rates [1]: higher renal clearance than typical glomerular filtration rates

CL renal (Urine pharmacokinetics; urine and plasma, oral): 50 to 68 mL/min
CL renal (Urine pharmacokinetics; urine, po): 38.3 mL/min
percent inhibition of DPP‐4 activity from baseline at 168 h, range (plasma DPP‐4 activity [2]; 1–50 mg q.w., after 3 weeks dosing): 51.3–90.2%
DPP-4 percent inhibition from baseline, LS mean (95% CI) (plasma DPP‐4 activity [2]; [9]): 51.33 (29.67–66.32) %
DPP-4 percent inhibition, difference from placebo, difference in LS means (90% CI) (plasma DPP‐4 activity [2]; [9]): 42.48 (31.06–54.19) %
DPP-4 percent inhibition from baseline, LS mean (95% CI) (plasma DPP‐4 activity [2]; [10]): 83.26 (77.03–87.80) %
DPP-4 percent inhibition, difference from placebo, difference in LS means (90% CI) (plasma DPP‐4 activity [2]; [10]): 74.41 (65.73–83.59) %
DPP-4 percent inhibition from baseline, LS mean (95% CI) (plasma DPP‐4 activity [2]; [11]): 87.52 (83.55–90.53) %
DPP-4 percent inhibition, difference from placebo, difference in LS means (90% CI) (plasma DPP‐4 activity [2]; [11]): 78.67 (70.36–87.51) %
DPP-4 percent inhibition from baseline, LS mean (95% CI) (plasma DPP‐4 activity [2]; [12]): 90.23 (86.59–92.88) %
DPP-4 percent inhibition, difference from placebo, difference in LS means (90% CI) (plasma DPP‐4 activity [2]; [12]): 81.37 (73.30–90.00) %
DPP-4 percent inhibition from baseline, LS mean (95% CI) (plasma DPP‐4 activity [2]; single dose 5 mg): 79.20 (76.17–81.85) %
DPP-4 percent inhibition, difference from placebo, difference in LS means (90% CI) (plasma DPP‐4 activity [2]; single dose 5 mg): 87.89 (80.96–95.09) %
DPP-4 percent inhibition from baseline, LS mean (95% CI) (plasma DPP‐4 activity [2]; single dose 10 mg (fasted)): 77.39 (74.14–80.24) %
DPP-4 percent inhibition, difference from placebo, difference in LS means (90% CI) (plasma DPP‐4 activity [2]; single dose 10 mg (fasted)): 86.09 (79.05–93.38) %
DPP-4 percent inhibition from baseline, LS mean (95% CI) (plasma DPP‐4 activity [2]; single dose 10 mg (fed)): 73.90 (70.14–77.18) %
DPP-4 percent inhibition, difference from placebo, difference in LS means (90% CI) (plasma DPP‐4 activity [2]; single dose 10 mg (fed)): 82.59 (75.36–90.06) %
DPP-4 percent inhibition from baseline, LS mean (95% CI) (plasma DPP‐4 activity [2]; single dose 25 mg): 85.97 (83.66–87.95) %
DPP-4 percent inhibition, difference from placebo, difference in LS means (90% CI) (plasma DPP‐4 activity [2]; single dose 25 mg): 94.66 (88.11–101.49) %
DPP-4 percent inhibition from baseline, LS mean (95% CI) (plasma DPP‐4 activity [2]; single dose 50 mg): 86.76 (84.59–88.63) %
DPP-4 percent inhibition, difference from placebo, difference in LS means (90% CI) (plasma DPP‐4 activity [2]; single dose 50 mg): 95.45 (88.95–102.25) %
DPP-4 percent inhibition from baseline, LS mean (95% CI) (plasma DPP‐4 activity [2]; single dose 100 mg): 94.01 (93.03–94.85) %
DPP-4 percent inhibition, difference from placebo, difference in LS means (90% CI) (plasma DPP‐4 activity [2]; single dose 100 mg): 102.70 (96.60–109.11) %
inhibition from baseline of DPP‐4 activity maintained for 168 h (plasma DPP‐4 activity [2]; single and multiple q.w. administration at a dose of 25 mg or higher): Greater than 80%
Emax value (plasma DPP‐4 activity [4]): 96.5 % inhibition
estimated 80% effective concentration (plasma DPP‐4 activity [4]): 11.4 nmol
Accumulation ratio (day 15/day 1) AUC0–168h ([8]; 1 mg q.w. for 3 weeks): 1.35 (1.27–1.44)
Accumulation ratio (day 15/day 1) Cmax ([8]; 1 mg q.w. for 3 weeks): 1.36 (1.13–1.63)
Accumulation ratio (day 15/day 1) Ctrough ([8]; 1 mg q.w. for 3 weeks): 1.24 (1.06–1.44)
Accumulation ratio (day 15/day 1) AUC0–168h ([8]; 10 mg q.w. for 3 weeks): 1.09 (1.04–1.15)
Accumulation ratio (day 15/day 1) Cmax ([8]; 10 mg q.w. for 3 weeks): 1.18 (1.00–1.38)
Accumulation ratio (day 15/day 1) Ctrough ([8]; 10 mg q.w. for 3 weeks): 0.97 (0.86–1.10)
Accumulation ratio (day 15/day 1) AUC0–168h ([8]; 25 mg q.w. for 3 weeks): 1.05 (1.00–1.11)
Accumulation ratio (day 15/day 1) Cmax ([8]; 25 mg q.w. for 3 weeks): 0.87 (0.75–1.02)
Accumulation ratio (day 15/day 1) Ctrough ([8]; 25 mg q.w. for 3 weeks): 1.11 (0.98–1.26)
Accumulation ratio (day 15/day 1) AUC0–168h ([8]; 50 mg q.w. for 3 weeks): 1.03 (0.97–1.09)
Accumulation ratio (day 15/day 1) Cmax ([8]; 50 mg q.w. for 3 weeks): 1.21 (1.02–1.43)
Accumulation ratio (day 15/day 1) Ctrough ([8]; 50 mg q.w. for 3 weeks): 1.03 (0.90–1.18)
accumulation ratio (day 15/day 1) AUC0–168h, range ([8]; 1–50 mg q.w. for 3 weeks): 1.03–1.35
accumulation ratio (day 15/day 1) Cmax, range ([8]; 1–50 mg q.w. for 3 weeks): 0.87–1.36
accumulation ratio (day 15/day 1) trough plasma concentration, range ([8]; 1–50 mg q.w. for 3 weeks): 0.97–1.24
half-life ([8]; male, human, plasma, po, 10 mg, t½, single dose 10 mg, fed, geometric mean (%CV)): 89.5 h
dose proportionality of AUC0–168h and trough plasma concentration ([8]; multiple dose 1–50 mg q.w.): less than dose‐proportional
dose proportionality of Cmax ([8]; multiple dose 1–50 mg q.w.): dose‐proportional
time at which steady state was reached ([8]; multiple q.w. dosing, all doses tested): after the first dose
AUC0–168h geometric mean ratio (fed/fasted) ([8]; single dose 10 mg, GMR, 90% CI): 0.97 (0.90–1.03)
AUC0–∞ geometric mean ratio (fed/fasted) ([8]; single dose 10 mg, GMR, 90% CI): 1.03 (0.96–1.11)
C168h geometric mean ratio (fed/fasted) ([8]; single dose 10 mg, GMR, 90% CI): 1.13 (0.93–1.37)
Cmax geometric mean ratio (fed/fasted) ([8]; single dose 10 mg, GMR, 90% CI): 0.75 (0.65–0.86)
dose proportionality of AUC0–∞, AUC0–168h and Cmax ([8]; single dose 5–100 mg): approximately dose‐proportional
dose proportionality of C168h ([8]; single dose 5–100 mg): less than dose‐proportional
Structure (SMILES): CS(=O)(=O)n1cc2c(n1)CN([C@H]1CO[C@H](c3cc(F)ccc3F)[C@@H](N)C1)C2 [omarigliptin]
substrate of drug transporter OAT3 (OAT3): not a substrate
drug‐related clinical adverse events after omarigliptin ([3]; part 1, single dosing): five
drug‐related adverse events ([3]; part 2, multiple dosing): Eight
total clinical adverse events ([3]; part 2, multiple dosing, nine participants): 13
adverse events of hypoglycemia [3, 13]: no adverse events of hypoglycemia
serious clinical or laboratory adverse events [3, 13]: no serious clinical or laboratory adverse events; also recorded: No deaths, serious adverse events or laboratory adverse events were reported
tolerability [3, 13]: well tolerated
adverse events of hypoglycemia [3, 14]: no hypoglycemia being reported
tolerability [3, 14]: generally well tolerated
changes from baseline in laboratory, vital signs, glucose monitoring or ECG parameters ([3]; whole study): no clinically significant, consistent treatment‐related or dose‐related changes from baseline
discontinuation because of an adverse event ([3]; whole study): no participants were discontinued
intensity of adverse events ([3]; whole study, all resolved by the end of the study): mild or moderate intensity
enhancement of post‐meal active glucagon‐like peptide‐1 [5]: approximately twofold
substrate of drug transporter OCT2 (OCT2): not a substrate
permeability [6]: high permeability
substrate of drug transporter OAT1 (OAT1): not a substrate
free fraction of omarigliptin in humans [7]: 56–76%
effect of food on pharmacokinetics ([8]; 10 mg single dose with Japanese standard breakfast): did not meaningfully alter the pharmacokinetics

Structure (SMILES): Cn1c(=O)cc(N2CCC[C@@H](N)C2)n(Cc2ccccc2C#N)c1=O [alogliptin]
renal clearance compared with typical glomerular filtration rates [1]: higher renal clearance than typical glomerular filtration rates
